Measurements published in ChEMBL document CHEMBL2057135, “Synthesis, antitubercular and antimicrobial evaluation of 3-(4-chlorophenyl)-4-substituted pyrazole derivatives” (2012).
Converted amounts (≈) assume the structure as drawn.

Columns and labels:
Assay type in all cases: functional
Escherichia coli = test: Antibacterial activity against Escherichia coli ATCC 25922
Aspergillus niger = test: Antifungal activity against Aspergillus niger KCTC 1231 after 2 days; details: KCTC 1231, 48 h
Aspergillus flavus = test: Antifungal activity against Aspergillus flavus KCCM 11899 after 2 days; details: KCCM 11899, 48 h
Staphylococcus aureus = test: Antibacterial activity against Staphylococcus aureus ATCC 29213
Pichia kudriavzevii = test: Antifungal activity against Candida krusei KCCM 11655 after 1 day; details: KCCM 11655, 24 h
Cryptococcus neoformans = test: Antifungal activity against Cryptococcus neoformans KCCM 50564 after 1 day; details: KCCM 50564, 24 h
[1] = system: Mycobacterium tuberculosis; test: Antitubercular activity against Mycobacterium tuberculosis H37Rv ATCC 27294 after 7 days by BACTEC method; details: H37Rv ATCC 27294, 168 h
Procedure, shortened: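 Screened in vitro against M. tuberculosis H37Rv in a modified BACTEC 460 radiometric system. Test compound stocks were made at 1 mg/ml in DMSO and filter-sterilised through 0.22 µm PTFE filters. MIC was read, with rifampin as the reference agent.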

| SMILES | MIC (Escherichia coli) | MIC (Aspergillus niger) | MIC (Aspergillus flavus) | MIC (Staphylococcus aureus) | MIC (Pichia kudriavzevii) | MIC (Cryptococcus neoformans) | MIC [1] |
| --- | --- | --- | --- | --- | --- | --- | --- |
| O=C(N/N=C/c1ccccc1Cl)c1cc(-c2ccc(Cl)cc2)n[nH]1 | 0.014 µg/mL (≈ 0.039 µM) | 12.5 µg/mL (≈ 34.8 µM) | 25 µg/mL (≈ 69.6 µM) | 0.21 µg/mL (≈ 0.585 µM) | 12.5 µg/mL (≈ 34.8 µM) | 3.2 µg/mL (≈ 8.91 µM) | 0.36 µg/mL (≈ 1 µM) |
| COc1ccc(/C=N/NC(=O)c2cc(-c3ccc(Cl)cc3)n[nH]2)cc1 | 0.01 µg/mL (≈ 0.0282 µM) | 12.5 µg/mL (≈ 35.2 µM) | 100 µg/mL (≈ 282 µM) | 0.18 µg/mL (≈ 0.507 µM) | 100 µg/mL (≈ 282 µM) | 50 µg/mL (≈ 141 µM) | 0.85 µg/mL (≈ 2.4 µM) |
| O=C(N/N=C/c1ccccc1[N+](=O)[O-])c1cc(-c2ccc(Cl)cc2)n[nH]1 | 8 µg/mL (≈ 21.6 µM) | 3.2 µg/mL (≈ 8.65 µM) | 25 µg/mL (≈ 67.6 µM) | 8 µg/mL (≈ 21.6 µM) | 100 µg/mL (≈ 270 µM) | 1.6 µg/mL (≈ 4.33 µM) | > 5 µg/mL |
| O=C(N/N=C/c1ccc(Cl)cc1)c1cc(-c2ccc(Cl)cc2)n[nH]1 | 0.012 µg/mL (≈ 0.0334 µM) | 12.5 µg/mL (≈ 34.8 µM) | 25 µg/mL (≈ 69.6 µM) | 0.12 µg/mL (≈ 0.334 µM) | 12.5 µg/mL (≈ 34.8 µM) | 1.6 µg/mL (≈ 4.45 µM) | 1.1 µg/mL (≈ 3.06 µM) |
| O=C(NN1C(=O)CSC1c1ccccc1)c1cc(-c2ccc(Cl)cc2)n[nH]1 (racemic) | 0.28 µg/mL (≈ 0.702 µM) | 25 µg/mL (≈ 62.7 µM) | 12.5 µg/mL (≈ 31.3 µM) | 0.91 µg/mL (≈ 2.28 µM) | 50 µg/mL (≈ 125 µM) | 12.5 µg/mL (≈ 31.3 µM) | 3.15 µg/mL (≈ 7.9 µM) |
| COc1cc(C2SCC(=O)N2NC(=O)c2cc(-c3ccc(Cl)cc3)n[nH]2)ccc1O (racemic) | 0.05 µg/mL (≈ 0.112 µM) | 1.6 µg/mL (≈ 3.6 µM) | 12.5 µg/mL (≈ 28.1 µM) | 0.15 µg/mL (≈ 0.337 µM) | 12.5 µg/mL (≈ 28.1 µM) | 1.6 µg/mL (≈ 3.6 µM) | 0.65 µg/mL (≈ 1.46 µM) |
| COc1ccc(C2SCC(=O)N2NC(=O)c2cc(-c3ccc(Cl)cc3)n[nH]2)cc1 (racemic) | 0.04 µg/mL (≈ 0.0933 µM) | 3.2 µg/mL (≈ 7.46 µM) | 25 µg/mL (≈ 58.3 µM) | 0.5 µg/mL (≈ 1.17 µM) | 50 µg/mL (≈ 117 µM) | 12.5 µg/mL (≈ 29.1 µM) | 0.65 µg/mL (≈ 1.52 µM) |
| Nc1nc(=O)[nH]cc1F [FLUCYTOSINE] |  | 6.3 µg/mL (≈ 48.8 µM) | 25 µg/mL (≈ 194 µM) |  | 6.3 µg/mL (≈ 48.8 µM) | 6.3 µg/mL (≈ 48.8 µM) |  |
| O=C(O)c1cn(C2CC2)c2cc(N3CCNCC3)c(F)cc2c1=O [CIPROFLOXACIN] |  |  |  | 0.25 µg/mL (≈ 0.754 µM) |  |  |  |
| COc1cc(/C=N/NC(=O)c2cc(-c3ccc(Cl)cc3)n[nH]2)ccc1O | 0.017 µg/mL (≈ 0.0458 µM) | 25 µg/mL (≈ 67.4 µM) | 12.5 µg/mL (≈ 33.7 µM) | 0.12 µg/mL (≈ 0.324 µM) | 12.5 µg/mL (≈ 33.7 µM) | 1.6 µg/mL (≈ 4.32 µM) | 0.55 µg/mL (≈ 1.48 µM) |
| COc1ccc(/C=N/NC(=O)c2cc(-c3ccc(Cl)cc3)n[nH]2)cc1OC | 4 µg/mL (≈ 10.4 µM) | 25 µg/mL (≈ 65 µM) | 12.5 µg/mL (≈ 32.5 µM) | 0.25 µg/mL (≈ 0.65 µM) | 50 µg/mL (≈ 130 µM) | 12.5 µg/mL (≈ 32.5 µM) | 0.37 µg/mL (≈ 0.961 µM) |
| COc1cc([C@@H]2[C@@H](Cl)C(=O)N2NC(=O)c2cc(-c3ccc(Cl)cc3)n[nH]2)ccc1O (racemic) | 0.025 µg/mL (≈ 0.0559 µM) | 3.2 µg/mL (≈ 7.15 µM) | 25 µg/mL (≈ 55.9 µM) | 0.125 µg/mL (≈ 0.279 µM) | 1.6 µg/mL (≈ 3.58 µM) | 12.5 µg/mL (≈ 27.9 µM) | 0.6 µg/mL (≈ 1.34 µM) |
| OC(Cn1cncn1)(Cn1cncn1)c1ccc(F)cc1F [FLUCONAZOLE] |  | 6.3 µg/mL (≈ 20.6 µM) | 25 µg/mL (≈ 81.6 µM) |  | 25 µg/mL (≈ 81.6 µM) | 6.3 µg/mL (≈ 20.6 µM) |  |
| COc1ccc(C2SCC(=O)N2NC(=O)c2cc(-c3ccc(Cl)cc3)n[nH]2)cc1OC (racemic) | 0.2 µg/mL (≈ 0.436 µM) | 6.3 µg/mL (≈ 13.7 µM) | 12.5 µg/mL (≈ 27.2 µM) | 0.06 µg/mL (≈ 0.131 µM) | 12.5 µg/mL (≈ 27.2 µM) | 50 µg/mL (≈ 109 µM) | 1.2 µg/mL (≈ 2.61 µM) |
| O=C(N/N=C/c1ccc(O)cc1)c1cc(-c2ccc(Cl)cc2)n[nH]1 | 0.012 µg/mL (≈ 0.0352 µM) | 12.5 µg/mL (≈ 36.7 µM) | 50 µg/mL (≈ 147 µM) | 0.35 µg/mL (≈ 1.03 µM) | 100 µg/mL (≈ 293 µM) | 50 µg/mL (≈ 147 µM) | 1.1 µg/mL (≈ 3.23 µM) |
| COc1c(N2C[C@@H]3CCCN[C@@H]3C2)c(F)cc2c(=O)c(C(=O)O)cn(C3CC3)c12 [MOXIFLOXACIN] | 0.015 µg/mL (≈ 0.0374 µM) |  |  | 0.06 µg/mL (≈ 0.149 µM) |  |  |  |
| COc1ccc([C@@H]2[C@@H](Cl)C(=O)N2NC(=O)c2cc(-c3ccc(Cl)cc3)n[nH]2)cc1 (racemic) | 0.06 µg/mL (≈ 0.139 µM) | 3.2 µg/mL (≈ 7.42 µM) | 12.5 µg/mL (≈ 29 µM) | 0.0025 µg/mL (≈ 0.0058 µM) | 12.5 µg/mL (≈ 29 µM) | 1.6 µg/mL (≈ 3.71 µM) | 1.2 µg/mL (≈ 2.78 µM) |
| O=C(NN1C(=O)CSC1c1cccc([N+](=O)[O-])c1)c1cc(-c2ccc(Cl)cc2)n[nH]1 (racemic) | 0.6 µg/mL (≈ 1.35 µM) | 25 µg/mL (≈ 56.3 µM) | 100 µg/mL (≈ 225 µM) | 8 µg/mL (≈ 18 µM) | 50 µg/mL (≈ 113 µM) | 100 µg/mL (≈ 225 µM) | 2 µg/mL (≈ 4.51 µM) |
